Results taken from ChEMBL document CHEMBL1123793, “Analysis of structure-activity relationships in renin substrate analogue inhibitory peptides” (J Med Chem, 1987).
*1 amine or outer side, *2 acyl side, *3 side chain or, on linkers, in order; H or OH if unused. Where a SMILES comes first, the peptide text is derived from it. [ ]: non-standard residue; d: D form. The star is where a group is joined. X2 = CC[C@H](C)[C@H](N*)C(=O)NC(=O)[C@@H](N)Cc1ccccc1; Sta = CC(C)C[C@H](N)[C@@H](O)CC(=O)O; X1 = CC(C)CC(N[*:1])C(O)CC(=O)[*:2]; hhPhe = N[C@@H](CCCc1ccccc1)C(=O)O; X3 = CC(=O)[C@H](CCCCN)N*; Orn = NCCC[C@H](N)C(=O)O; Nva = CCC[C@H](N)C(=O)O; For = O=C*

Target: T1, Renin (Rattus norvegicus, UniProt P08424)
T1 sequence (P08424 whole entry): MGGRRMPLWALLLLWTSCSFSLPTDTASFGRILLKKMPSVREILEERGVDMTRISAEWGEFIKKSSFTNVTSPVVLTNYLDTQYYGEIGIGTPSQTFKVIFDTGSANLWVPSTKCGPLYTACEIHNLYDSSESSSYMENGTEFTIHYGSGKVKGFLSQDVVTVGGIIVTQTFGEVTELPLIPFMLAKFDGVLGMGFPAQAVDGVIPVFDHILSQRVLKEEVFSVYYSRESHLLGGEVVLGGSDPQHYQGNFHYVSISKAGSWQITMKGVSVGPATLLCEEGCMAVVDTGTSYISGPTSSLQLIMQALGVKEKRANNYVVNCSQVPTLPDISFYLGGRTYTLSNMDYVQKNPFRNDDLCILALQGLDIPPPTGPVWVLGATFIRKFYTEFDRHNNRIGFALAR
Experiment: Inhibitory potency on plasma renin obtained from Sprague-Dawley rats
Format: cell-free
Method in brief: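 Dog, rabbit or rat plasma was collected into 5 mM EDTA at 0 °C, spun at 4 °C, then given PMSF 5 mM and 8-hydroxyquinoline sulfate 3 mM. Plasma at pH 7.4 with serial inhibitor dilutions was incubated 1 h at 37 °C, with a 0 °C blank. The reaction was quenched at pH 8.5, and angiotensin I was measured by RIA with ¹²⁵I tracer in anti-AI-coated tubes. The ratio is species IC50 divided by human IC50.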

Molecule | IC50 [µM]
CC[C@H](C)[C@H](NC(=O)C[C@H](O)[C@H](CC(C)C)NC(=O)[C@H](Cc1c[nH]cn1)NC(=O)[C@H](Cc1ccccc1)NC(=O)[C@@H]1CCCN1C(=O)[C@H](Cc1c[nH]cn1)NC(=O)[C@@H]1CCCN1)C(=O)N[C@@H](Cc1ccccc1)C(N)=O (H-PHPFH[Sta]IF-NH2) | > 1

Target: T2, Renin (Homo sapiens, UniProt P00797)
T2 sequence (P00797 whole entry): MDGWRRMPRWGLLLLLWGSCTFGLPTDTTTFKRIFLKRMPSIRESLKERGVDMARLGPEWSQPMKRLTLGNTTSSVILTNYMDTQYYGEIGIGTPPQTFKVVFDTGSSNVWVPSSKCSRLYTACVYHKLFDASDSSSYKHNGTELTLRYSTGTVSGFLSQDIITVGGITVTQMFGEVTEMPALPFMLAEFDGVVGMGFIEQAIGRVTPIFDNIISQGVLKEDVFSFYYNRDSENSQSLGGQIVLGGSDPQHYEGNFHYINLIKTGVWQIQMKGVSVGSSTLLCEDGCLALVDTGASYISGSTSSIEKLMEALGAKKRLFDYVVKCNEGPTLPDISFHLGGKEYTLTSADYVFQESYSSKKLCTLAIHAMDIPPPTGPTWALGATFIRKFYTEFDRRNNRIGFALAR
Experiment: Inhibitory activity against human plasma renin
Format: cell-free
Method in brief: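 Pooled human plasma from about 500 hypertensive patients, collected by renal vein catheterization into chilled EDTA, trypsin-activated. PMSF 5 mM, 8-hydroxyquinoline sulfate 3 mM and a further 5 mM EDTA were added, giving about 10 ng AI mL⁻¹ h⁻¹. Plasma at pH 7.4 with serial peptide dilutions was incubated 1 h at 37 °C against a 0 °C blank, quenched at pH 8.5, and angiotensin I was measured by RIA.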

Molecule | IC50 [µM]
CC[C@H](C)[C@H](NC(=O)[C@H](CCCc1ccccc1)NC(=O)[C@H](Cc1c[nH]cn1)NC(=O)[C@H](Cc1cn(C=O)c2ccccc12)NC(=O)[C@@H]1CCCN1C(=O)[C@H](Cc1cn(C=O)c2ccccc12)NC(=O)[C@@H]1CCCN1)C(=O)N[C@@H](Cc1cn(C=O)c2ccccc12)C(N)=O (H-PW(For)PW(For)H[hhPhe]IW(For)-NH2) | 0.049
CC[C@H](C)[C@H](NC(=O)[C@H](CCCc1ccccc1)NC(=O)[C@H](Cc1c[nH]cn1)NC(=O)[C@H](Cc1cn(C=O)c2ccccc12)NC(=O)[C@@H]1CCCN1C(=O)[C@H](Cc1cn(C=O)c2ccccc12)NC(=O)[C@@H]1CCCN1)C(=O)N[C@@H](Cc1ccccc1)C(N)=O (H-PW(For)PW(For)H[hhPhe]IF-NH2) | 0.03
CC(C)CC(NC(=O)[C@H](Cc1cnc[nH]1)NC(=O)[C@H](Cc1ccccc1)NC(=O)[C@@H]1CCCN1C(=O)[C@@H](N)Cc1cnc[nH]1)C(O)CC(=O)N[C@H](C(=O)N[C@@H](Cc1ccc(O)cc1)C(=O)N[C@@H](CCCCN)C(=O)O)C(C)C (stereo partly drawn) (H-HPFH[X1]VYK-OH) | 0.4
CC[C@H](C)[C@H](NC(=O)CC(O)C(CC(C)C)NC(=O)[C@H](Cc1cnc[nH]1)NC(=O)[C@H](Cc1ccccc1)NC(=O)[C@@H]1CCCN1)C(=O)NC(=O)[C@@H](N)Cc1ccccc1 (stereo partly drawn) | 0.22
CC[C@H](C)[C@H](NC(=O)CC(O)C(CC(C)C)NC(=O)[C@H](Cc1c[nH]cn1)NC(=O)[C@H](Cc1ccccc1)NC(=O)[C@@H]1CCCN1)C(=O)N[C@@H](Cc1c[nH]cn1)C(=O)N[C@@H](CCCCN)C(=O)O (stereo partly drawn) (H-PFH[X1]IHK-OH) | 0.9
CC[C@H](C)[C@H](NC(=O)[C@H](CCCc1ccccc1)NC(=O)[C@H](CCCCN)NC(=O)[C@H](Cc1ccccc1)NC(=O)[C@@H]1CCCN1C(=O)[C@H](Cc1c[nH]cn1)NC(=O)[C@@H]1CCCN1)C(=O)N[C@@H](Cc1ccccc1)C(N)=O (H-PHPFK[hhPhe]IF-NH2) | 3.9
CC(C)[C@H](NC(=O)[C@@H](CCCc1ccccc1)NC(=O)[C@H](Cc1c[nH]cn1)NC(=O)[C@H](Cc1ccccc1)NC(=O)[C@@H]1CCCN1C(=O)[C@H](Cc1c[nH]cn1)NC(=O)[C@@H]1CCCN1)C(=O)N[C@@H](Cc1ccc(O)cc1)C(=O)N[C@@H](CCCCN)C(N)=O | 0.027
CC(C)C[C@H](NC(=O)[C@H](Cc1c[nH]cn1)NC(=O)[C@H](Cc1ccccc1)NC(=O)[C@@H]1CCCN1C(=O)[C@H](Cc1c[nH]cn1)NC(=O)[C@@H]1CCCN1)[C@@H](O)CC(N)=O (H-PHPFH[Sta]-NH2) | 0.9
CC[C@H](C)[C@H](NC(=O)CC(O)C(CC(C)C)NC(=O)[C@H](Cc1ccccc1)NC(=O)[C@H](Cc1ccccc1)NC(=O)[C@@H]1CCCN1C(=O)[C@H](Cc1c[nH]cn1)NC(=O)[C@@H]1CCCN1)C(=O)NC(=O)[C@@H](N)Cc1ccccc1 (stereo partly drawn) (H-PHPFF[X1]-X2) | 0.03
CC[C@H](C)[C@H](NC(=O)[C@H](CCCc1ccccc1)NC(=O)[C@H](Cc1cnc[nH]1)NC(=O)[C@H](Cc1ccccc1)NC(=O)[C@@H]1CCCN1C(=O)[C@H](Cc1cnc[nH]1)NC(=O)[C@@H]1CCCN1)C(=O)N[C@@H](Cc1cnc[nH]1)C(=O)N[C@@H](CCCCN)C(C)=O (H-PHPFH[hhPhe]IH-X3) | 0.03
CC[C@H](C)[C@H](NC(=O)CC(O)C(CC(C)C)NC(=O)[C@H](Cc1ccccc1)NC(=O)[C@H](Cc1ccccc1)NC(=O)[C@@H]1CCCN1)C(=O)NC(=O)[C@@H](N)Cc1ccccc1 (stereo partly drawn) | 0.43
CC[C@H](C)[C@H](NC(=O)CC(O)C(CC(C)C)NC(=O)[C@H](Cc1cnc[nH]1)NC(=O)[C@H](Cc1ccccc1)NC(=O)[C@@H]1CCCN1C(=O)[C@H](Cc1cnc[nH]1)NC(=O)[C@@H]1CCCN1C(C)=O)C(=O)N[C@@H](Cc1cnc[nH]1)C(=O)N[C@@H](CCCCN)C(=O)O (stereo partly drawn) (Ac-PHPFH[X1]IHK-OH) | 0.02
CC[C@H](C)[C@H](NC(=O)[C@H](CCCc1ccccc1)NC(=O)[C@H](Cc1c[nH]cn1)NC(=O)[C@H](Cc1ccccc1)NC(=O)[C@@H]1CCCN1C(=O)[C@H](Cc1c[nH]cn1)NC(=O)[C@@H]1CCCN1)C(=O)N[C@@H](Cc1ccccc1)C(N)=O (H-PHPFH[hhPhe]IF-NH2) | 0.03
CC(C)CC(NC(=O)[C@H](Cc1c[nH]cn1)NC(=O)[C@H](Cc1ccccc1)NC(=O)[C@@H]1CCCN1)C(O)CC(N)=O (stereo partly drawn) | 68
CC[C@H](C)[C@H](NC(=O)CC(O)C(CC(C)C)NC(=O)[C@H](Cc1cnc[nH]1)NC(=O)[C@H](Cc1ccccc1)NC(=O)[C@@H]1CCCN1C(=O)[C@H](Cc1cn(C=O)c2ccccc12)NC(=O)[C@@H]1CCCN1)C(=O)N[C@@H](Cc1cn(C=O)c2ccccc12)C(N)=O (stereo partly drawn) (H-PW(For)PFH[X1]IW(For)-NH2) | 0.016
CC(C)[C@H](NC(=O)[C@H](CCCN)NC(=O)[C@H](Cc1c[nH]cn1)NC(=O)[C@H](Cc1ccccc1)NC(=O)[C@@H]1CCCN1)C(=O)N[C@@H](Cc1ccc(O)cc1)C(=O)N[C@@H](CCCCN)C(N)=O (H-PFH[Orn]VYK-NH2) | 100
CC[C@H](C)[C@H](NC(=O)CC(O)C(CC(C)C)NC(=O)[C@H](Cc1cnc[nH]1)NC(=O)[C@H](Cc1ccccc1)NC(=O)[C@@H]1CCCN1C(C)=O)C(=O)N[C@@H](Cc1cnc[nH]1)C(=O)N[C@@H](CCCCN)C(=O)O (stereo partly drawn) (Ac-PFH[X1]IHK-OH) | 0.04
CC[C@H](C)[C@H](NC(=O)[C@H](CCCc1ccccc1)NC(=O)[C@H](Cc1cnc[nH]1)NC(=O)[C@H](Cc1ccccc1)NC(=O)[C@@H]1CCCN1C(C)=O)C(=O)N[C@@H](Cc1cnc[nH]1)C(=O)N[C@@H](CCCCN)C(C)=O (Ac-PFH[hhPhe]IH-X3) | 0.046
H-PHPFRFFVYK-OH | 200
H-PHPFHFFFVYK-OH [RIP] | 5.2
CC[C@H](C)[C@H](NC(=O)[C@H](CCCc1ccccc1)NC(=O)[C@H](Cc1c[nH]cn1)NC(=O)[C@H](Cc1cn(C=O)c2ccccc12)NC(=O)[C@@H]1CCCN1)C(=O)N[C@@H](Cc1ccccc1)C(N)=O (H-PW(For)H[hhPhe]IF-NH2) | 0.067
CC[C@H](C)[C@H](NC(=O)[C@H](CCCc1ccccc1)NC(=O)[C@H](Cc1c[nH]cn1)NC(=O)[C@H](Cc1cn(C=O)c2ccccc12)NC(=O)[C@@H]1CCCN1)C(=O)N[C@@H](Cc1cn(C=O)c2ccccc12)C(N)=O (H-PW(For)H[hhPhe]IW(For)-NH2) | 0.24
CCC[C@H](NC(=O)[C@H](Cc1c[nH]cn1)NC(=O)[C@H](Cc1ccccc1)NC(=O)[C@@H]1CCCN1C(=O)[C@H](Cc1c[nH]cn1)NC(=O)[C@@H]1CCCN1)C(=O)N[C@H](C(=O)NC(=O)[C@@H](N)Cc1ccccc1)[C@@H](C)CC (H-PHPFH[Nva]-X2) | > 1000
CC(C)[C@H](NC(=O)[C@H](Cc1ccccc1)NC[C@H](Cc1ccccc1)NC(=O)[C@H](Cc1cnc[nH]1)NC(=O)[C@H](Cc1ccccc1)NC(=O)[C@@H]1CCCN1C(=O)[C@H](N)Cc1cnc[nH]1)C(=O)N[C@@H](Cc1ccc(O)cc1)C(=O)O | 0.58
H-PFHFFVYK-NH2 | 100
CC[C@H](C)[C@H](NC(=O)[C@H](CCCc1ccccc1)NC(=O)[C@H](Cc1c[nH]cn1)NC(=O)[C@H](Cc1ccccc1)NC(=O)[C@@H]1CCCN1C(=O)[C@H](Cc1cn(C=O)c2ccccc12)NC(=O)[C@@H]1CCCN1)C(=O)N[C@@H](Cc1cn(C=O)c2ccccc12)C(N)=O (H-PW(For)PFH[hhPhe]IW(For)-NH2) | 0.027
CC[C@H](C)[C@H](NC(=O)CC(O)C(CC(C)C)NC(=O)[C@@H](N)Cc1ccccc1)C(=O)NC(=O)[C@@H](N)Cc1ccccc1 (stereo partly drawn) | > 100
